Source: PubChem BioAssay
In the library only some 5.8% were active in any assay of this set; here they are far more common.
Pf Dd2 inh: blocks growth of Plasmodium falciparum Dd2 parasites; P. falciparum Dd2 growth, SYBR Green, 72 h; stronger effect = lower value; activity change, % at 10 µM; actives 2.3% (n = 94,000); AID 1159554; in the data active means activity change below about -80%
IDH1 mut inh: IDH1 R132H (human) inhibition; inhibition, % at 10 µM; actives 0.18% (n = 70,000); IDH1 R132H reductase, diaphorase/resazurin fluorescence, 60 min; AID 624101; in the data active means inhibition above about 34%;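 further: 0% = DMSO and 100% = no enzyme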
KDM4C inh: blocks human GASC-1 (KDM4C) demethylase activity. GST-KDM4C 2-372, H3K9me3 peptide, LANCE TR-FRET. actives 0.15% (n = 96,000). Q9H3R0. inhibition, % at 12.5 µM;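 active means mean replicate inhibition above about 25%, with at least 55% of replicates also reaching it, limit read from the data, passing the limit was not always enough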
Target sequence (Q9H3R0 2-372 limits assumed): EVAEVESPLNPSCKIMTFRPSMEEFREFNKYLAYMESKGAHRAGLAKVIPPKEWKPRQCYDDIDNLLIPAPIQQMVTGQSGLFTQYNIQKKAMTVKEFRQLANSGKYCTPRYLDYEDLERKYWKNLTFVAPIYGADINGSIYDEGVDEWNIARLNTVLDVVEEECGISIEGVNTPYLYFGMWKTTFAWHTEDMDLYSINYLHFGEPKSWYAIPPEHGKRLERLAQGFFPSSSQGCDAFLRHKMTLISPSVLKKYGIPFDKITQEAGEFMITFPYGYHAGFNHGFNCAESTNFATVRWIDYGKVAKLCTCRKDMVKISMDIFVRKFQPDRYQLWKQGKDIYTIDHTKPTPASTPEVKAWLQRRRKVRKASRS
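System: N-terminal GST-fused human GASC-1 (KDM4C) fragment, residues 2-372 / Amount: 10 nM GST-KDM4C in enzyme reaction / Also added: H3K9me3 peptide with Fe(II)/2OG / Times: 30 min demethylation and 1 h detection at room temperature / Signal: LANCE TR-FRET / Read-out basis: Fall in 671/618 emission ratio as inhibition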
Tcruzi prolif: blocks T. cruzi growth in NIH3T3 culture; T. cruzi beta-gal in NIH3T3, GalScreen luminescence, 90 h; inhibition, % at 8.34 µM; actives 5.9% (n = 77,000); AID 624255;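 active means mean inhibition above about 93%, with at least 55% of replicates each passing it, limit read from the data, passing the limit was not always enough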
* marks the source's active call; other numbers are inactive results; . = no result given; ! = not confirmed by another sample.

SMILES	Pf Dd2 inh	IDH1 mut inh	KDM4C inh	Tcruzi prolif
O=C(c1ccc(F)cc1)N1CCCCN2[C@@H](CO)[C@H](c3ccc(C#CC4(O)CCCC4)cc3)[C@@H]2C1	-3.5	.	1.8	62.4
CC1(C)CC(=O)C2=C(C1)NC1=C(C(=O)c3ccccc31)C2c1ccc(OC(=O)CN2C(=O)C3CCCCC3C2=O)cc1 (configuration not stated)	.	0.9	.	.
COc1cccc(S(=O)(=O)Nc2ccc3c(c2)[C@@H]2C[C@H](CC(=O)O)O[C@@H](CO)[C@@H]2O3)c1	-14.2	-0.2	-1.4	16.2
COc1ccc(S(=O)(=O)N(C)C[C@H]2OCCCC[C@@H](C)Oc3ccc(NC(=O)Nc4ccc(C(F)(F)F)cc4)cc3C(=O)N([C@@H](C)CO)C[C@@H]2C)cc1	-84.7*	1.8	-0.9	80.0
N#C[C@H]1[C@H](c2ccc(-c3ccc(F)cc3)cc2)[C@H](CO)N1c1nc(-c2ccccc2)cs1	-49.3	.	-5.8	.
C[C@H](CO)N1C[C@H](C)[C@H](CN(C)CC2CCCCC2)OCCCC[C@H](C)Oc2ccc(NC(=O)CCCCCC(=O)Nc3ccccc3N)cc2C1=O	-81.9*	.	2.8	89.1
CN(C)CC(=O)N1[C@@H](C#N)[C@@H](c2ccc(C#CC3CC3)cc2)[C@@H]1CO	-25.8	.	1.2	89.1
COc1ccc(S(=O)(=O)Nc2cccc3c2O[C@H](CN(C)Cc2ccc(Cl)c(Cl)c2)[C@H](C)CN([C@H](C)CO)C3=O)cc1	27.3	-1.3	3.4	-12.2
CO[C@H]1CN(C)C(=O)c2ccc(NS(=O)(=O)CC(F)(F)F)cc2OC[C@H](C)N(C)C[C@@H]1C	-86.8*	.	-1.0	.
Cc1ccc(-c2ccc(C3[C@@H]4CN(C(=O)Nc5ccc(C(F)(F)F)cc5)C[C@H]3N4)cc2)cc1 (some centres not stated)	-85.0*	.	-5.2	.
C[C@@H]1CN([C@H](C)CO)C(=O)c2cccc(NC(=O)CCCCCC(=O)Nc3ccccc3N)c2O[C@@H]1CN(C)Cc1ccc2c(c1)OCO2	-85.2*	0.1	11.3	.
COc1ccc(NC(=O)N2CCCCN3[C@@H](CO)[C@H](c4ccc(C#Cc5ccccc5)cc4)[C@@H]3C2)cc1	-75.3	.	.	67.2
Fc1ccc(-c2ccc(C3[C@@H]4CN(Cc5ccccc5)C[C@H]3N4)cc2)cc1 (some centres not stated)	-81.8*!	.	40.5*!	.
COc1ccccc1S(=O)(=O)N(C)C[C@H]1OCc2ccccc2-c2c(n(C)c3ccccc23)C(=O)N([C@@H](C)CO)C[C@@H]1C	-86.6*	.	-4.4	72.3
C[C@@H]1CN([C@@H](C)CO)C(=O)c2c(c3ccccc3n2C)-c2ccccc2CO[C@@H]1CN(C)Cc1ccccc1C(F)(F)F	-86.9*	.	-3.4	.
C[C@@H]1CN([C@H](C)CO)C(=O)c2cc(NC(=O)Nc3ccccc3)ccc2O[C@@H](C)CCCCO[C@@H]1CN(C)C(=O)NC1CCCCC1	-84.8*	.	-1.0	-20.6
COCC(=O)N(C)C[C@@H]1Oc2cc(C#Cc3ccccc3)ccc2S(=O)(=O)N([C@H](C)CO)C[C@@H]1C	-81.8*	-4.5	-0.9	16.2
COc1ccc(NC(=O)N2CCCCN3[C@@H](CO)[C@H](c4ccc(C5=CCCCC5)cc4)[C@@H]3C2)cc1	-10.2	.	1.2	78.3
COc1ccc(O)c(/C=N/NC(=O)CCCCCCC(=O)Nc2ccccc2O)c1	.	0.2	.	.
C[C@H](CO)N1C[C@H](C)[C@H](CN(C)Cc2ccc(C(=O)Nc3ccccc3N)cc2)Oc2c(NS(=O)(=O)c3ccc(F)cc3)cccc2C1=O	-85.3*	0.4	3.4	.
O=C(c1ccc2c(c1)OCO2)N1CC(=O)N2[C@H](CO)[C@H](c3ccc(C#Cc4ccccc4)cc3)[C@H]2C1	-81.9*	.	-2.8	.
N#Cc1ccc(-c2ccc([C@@H]3[C@@H]4CN(C(=O)Nc5ccc6c(c5)OCO6)C[C@H]3N4)cc2)cc1	-86.6*	.	1.5	.
COc1ccc(-c2ccc([C@@H]3[C@H]4CN(C(=O)NC(C)C)CC(=O)N4[C@H]3CO)cc2)cc1	-87.4*	.	-0.2	.
CNC[C@H]1Oc2cc(C#Cc3ccncc3)ccc2S(=O)(=O)N([C@H](C)CO)C[C@H]1C	17.8	.	2.4	.
C[C@@H]1CN([C@@H](C)CO)C(=O)Cc2cc(NC(=O)Nc3ccc(C(F)(F)F)cc3)ccc2O[C@@H]1CN(C)CC1CC1	-83.2*	.	-3.2	69.8
SMILES	Pf Dd2 inh	IDH1 mut inh	KDM4C inh	Tcruzi prolif
COCC(=O)N(C)C[C@H]1Oc2cc(C#Cc3ccccc3)ccc2S(=O)(=O)N([C@@H](C)CO)C[C@@H]1C	-76.3	4.7	-0.8	25.0
COc1ccc(NC(=O)N(C)C[C@H]2Oc3c(NC(=O)Nc4ccccc4)cccc3C(=O)N([C@H](C)CO)C[C@H]2C)cc1	-86.0*	.	2.6	-6.5
O=C(CC(F)(F)F)N1C[C@@H]2[C@H](c3ccccc31)[C@H](CO)N2C(=O)C1CCOCC1	2.9	.	5.9	13.3
C[C@H](CO)N1C[C@H](C)[C@@H](CN(C)Cc2ccccc2)Oc2ccc(NC(=O)Nc3ccc(F)cc3)cc2CC1=O	-88.3*	0.6	-1.5	75.8
C[C@@H]1CN([C@@H](C)CO)C(=O)c2cc(NC(=O)Nc3ccccc3)ccc2O[C@@H](C)CCCCO[C@H]1CN(C)S(=O)(=O)c1ccc(Cl)cc1	-82.9*	0.3	-0.5	33.9
O=C(N/N=C/C1=CCCCC1)c1ccccc1O	.	0.0	.	.
COc1ccc2c3c([nH]c2c1)[C@H](CO)N(C(=O)c1cccc(F)c1)CC31CCN(C(=O)CC2CC2)CC1	-82.3*	.	-1.4	.
C[C@@H]1CN([C@@H](C)CO)C(=O)c2cc(NC(=O)c3ccccc3)ccc2O[C@@H](C)CCCCO[C@@H]1CN(C)C(=O)Nc1cccc2ccccc12	-87.4*	1.1	-1.6	62.6
C[C@@H]1CN([C@@H](C)CO)C(=O)c2cccc(NC(=O)C3CCCCC3)c2O[C@H]1CN(C)Cc1ccc(C(=O)Nc2ccccc2N)cc1	-87.0*	0.1	-3.3	72.0
COc1ccc(NC(=O)N2CCC3(CC2)CN(C(=O)C2CCC2)[C@@H](CO)c2c3c3ccc(OC)cc3n2C)cc1	-93.5*	.	-0.3	.
C[C@@H]1CN([C@H](C)CO)C(=O)c2cc(NS(=O)(=O)c3cccs3)ccc2O[C@@H](C)CCCCO[C@H]1CN(C)S(=O)(=O)c1ccc(Cl)cc1	-70.3	-0.6	-0.5	.
C[C@H](CO)N1C[C@H](C)[C@@H](CN(C)C(=O)C2CCC2)Oc2ncc(C#Cc3ccccc3F)cc2C1=O	-31.9	-0.1	-1.8	103.5
